Bioassay records (PubChem BioAssay)
STAT1 act: increases IFN-gamma driven STAT1 reporter signal; NIH 3T3 STAT1-luciferase reporter, luminescence; 100% = IFN-gamma alone, no compound; AID 932; activation (% of control), % at 5.5 µM; actives 2.6% (n = 200,000);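 active means activation above the screen-wide mean activation plus 3 SD, cut at about 130% in these data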;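 further: raw ratio to IFN-gamma control signal so 100% means no change and 0% no light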
APP 5'UTR act: APP 5'UTR luciferase reporter activation; SH-SY5Y APP 5'UTR luciferase reporter, luminescence; zero percent = DMSO vehicle wells; AID 1276; activation, % at 2 µM; actives 1% (n = 190,000);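 active means activation above a set limit, based on mean plus 3 SD of controls, cut at about 140% in these data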
SDO1 yeast rescue: restores growth of sdo1-depleted yeast; S. cerevisiae sdo1-depleted JHY4D growth rescue, OD600 30 h; stronger effect = higher value; pdr5 snq2 efflux-pump mutant strain; actives 0.21% (n = 140,000); z-score at 10 µM;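 active means z-score above 3 at both the 24 hr and the 30 hr optical density reads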;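 further: z-score against mean and SD of all compound wells on the same plate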
FLuc stim CS: affects firefly luciferase, flagging false hits in luciferase stimulation screens; 200,000 tested, under 10 active; ATPlite luciferase biochemical, luminescence, 10 min; 0 = ATP-free wells, 1 = DMSO control; activation factor at 10 µM; P08659;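 active means luciferase activation factor, scaled between plate controls, of at least 2 with compound at 10 µM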
Target sequence (P08659 whole entry, looked up): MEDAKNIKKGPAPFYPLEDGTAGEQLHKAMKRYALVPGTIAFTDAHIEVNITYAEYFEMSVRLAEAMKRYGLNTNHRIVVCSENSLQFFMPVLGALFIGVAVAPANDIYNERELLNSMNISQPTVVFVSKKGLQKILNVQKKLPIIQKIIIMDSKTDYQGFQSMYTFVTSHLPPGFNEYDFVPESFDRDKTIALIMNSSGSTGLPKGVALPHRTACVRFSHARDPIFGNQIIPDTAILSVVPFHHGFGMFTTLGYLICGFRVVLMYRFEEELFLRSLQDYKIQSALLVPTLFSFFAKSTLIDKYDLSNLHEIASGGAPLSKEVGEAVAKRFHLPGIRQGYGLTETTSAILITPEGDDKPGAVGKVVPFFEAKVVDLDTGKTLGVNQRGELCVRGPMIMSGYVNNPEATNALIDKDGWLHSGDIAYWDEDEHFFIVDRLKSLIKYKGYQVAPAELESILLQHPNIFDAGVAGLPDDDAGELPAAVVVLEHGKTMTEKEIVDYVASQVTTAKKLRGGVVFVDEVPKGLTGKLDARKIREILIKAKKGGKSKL
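test system = cell-free luciferase reagent | medium = PBS as buffer for the ATP substrate | dosing = test compounds dosed from 2 mM stocks in 100% DMSO | incubation = 10 min at ambient temperature | detection = luminescence measurement of luciferase light output | benchmarks = low control with PBS replacing ATP, high control enzyme plus ATP without compound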
NF-kB expr up: NF-kB expression increase, human neuronal cells; NF-kB reporter expression; stronger effect = higher value; fold change at 12.5 µM; actives 1.6% (n = 190,000); AID 1239; in the data active means fold change above about 3.3
FLuc inh counter: Photinus pyralis luciferase inhibition counter-screen; ATPLite firefly luciferase biochemical luminescence, 10 min; inhibition, % at 10 µM; actives 1.5% (n = 200,000);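 active means inhibition above about 50% when tested at 10 µM, limit read from the data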
Starred values were filed as active, the others as inactive; / = no result shown. An excerpt weighted towards active compounds, which were near 4.3% of everything screened.

SMILES	STAT1 act	APP 5'UTR act	SDO1 yeast rescue	FLuc stim CS	NF-kB expr up	FLuc inh counter
Cc1ccnc2nc(C(=O)Nc3ccc4c(c3)OCO4)nn12	107	40	1.5	0.5	4*	51*
CCN(CC1CCCO1)C(=O)CCc1nnc(Cc2ccc3c(c2)OCO3)o1 (configuration not stated)	96	11	/	1.1	1.3	-6
CCOc1ccc(-c2nc(CCl)cs2)cc1	116	48	/	0.3	3.8*	70*
CN=c1scc(-c2cccs2)n1/N=C/c1ccc(O)c(O)c1O	58	-21	0.33	0	5*	98*
CCc1cccc(N=c2c([N+](=O)[O-])nn(-c3ccc(Cl)cc3)n2O)c1	100	10	-1.8	1	4.9*	-3
COc1ccc(OC(=O)c2cc3ccccc3o2)cc1	99	-4	-0.91	0.4	1.1	57*
CCOC(=O)c1c(C)c(-c2ccccc2)n(CC(=O)NCCCN(CC)CC)c1C	101	2	/	1	0.96	-4
COc1ccc(C(=O)Nn2c(SCC(=O)NCc3ccccc3)nc3ccccc3c2=O)cc1	94	66	0.28	0.9	0.63	13
CC(NC(=O)Cn1c(NCCO)nc2ccccc21)C1CC2CCC1C2 (configuration not stated)	134*	1	/	1	1.3	0
O=C(Nc1ccc2c(c1)OCO2)c1ccc(Cl)nc1	110	18	0.94	0.9	1.8	8
O=C(Nc1nccs1)c1ccc(Br)o1	106	41	2.8	0.9	1.4	8
Cc1ccccc1-c1nnn(C/C(N)=N/O)n1	99	-24	/	1	1.1	-4
CCc1nnc(NC(=O)c2ccc3c(c2)C(=O)N(C(C)(C)C)C3=O)s1	117	-3	-0.92	0.3	2.8	69*
O=C(CCCCn1c(=O)c2ccccc2n(Cc2ccccc2)c1=O)NC1CCN(Cc2ccccc2)CC1	102	24	/	1	0.96	-2
CCOc1ccc(CCNC(=O)CCS(=O)(=O)c2ccc(OC)cc2)cc1OCC	95	-11	/	1	1.8	-4
COc1ccc2oc3ccc(OC)cc3c(=O)c2c1	144*	67	0.82	0.6	3.1	42
COCCNC(=O)/C(C#N)=C/c1cc(C)n(-c2ccc(C)cc2)c1C	145*	154*	/	0.3	6.2*	72*
O=C(/C=C/c1ccccc1)Nc1ccc(Br)cn1	142*	-63	/	0.9	0.97	11
O=c1c2ccccc2nc(/C=C/c2ccc([N+](=O)[O-])cc2)n1CCCO	108	-6	-0.29	1	0.44	-3
N/C(=N\OC(=O)c1ccc(Cl)c(Cl)c1)c1ccccn1	131*	140*	-1.5	0.5	4.5*	46
Cc1ccc(C(=O)Nc2cnc3ccccc3c2)cc1	16	-31	-0.18	0.1	0.71	89*
Clc1ccc(-n2ncc3c(N4CCCCCC4)ncnc32)cc1	99	27	-1.6	0.2	0.23	83*
Cc1cc(C(=O)COC(=O)c2ccncc2)c(C)n1Cc1ccco1	129*	25	/	0.2	0.6	79*
COc1cc(NC(=O)c2cc3nc(C)cc(C)n3n2)c(OC)cc1Cl	132*	60	-1.1	0.9	1.5	10
O=[N+]([O-])c1ccc(-c2nc(=S)c3c(o2)CCCC3)cc1	93	16	-0.84	1.1	1.3	-6
SMILES	STAT1 act	APP 5'UTR act	SDO1 yeast rescue	FLuc stim CS	NF-kB expr up	FLuc inh counter
C/C(O)=C(\N=Nc1cc(C)ccc1O)C(N)=O	93	-3	/	1	1.3	-2
CCc1nc2sc(C)c(C)c2c(=O)n1CCO	108	17	0.81	1.1	1	-6
CCCc1cc(=O)n2c([nH]c3ccccc32)c1C#N	94	-6	0.02	0.3	1.2	66*
Cc1ccc2cc(C#N)c(SCc3nnc(-c4ccccc4[N+](=O)[O-])o3)nc2c1	96	28	0.08	1	4.7*	-2
CC(=O)c1cn(-c2ccc(Cl)cc2)c(=O)n(Cc2ccc(Br)cc2)c1=O	104	-7	/	1	1.1	-2
N/C(=N\OC(=O)c1ccc(Cl)c([N+](=O)[O-])c1)c1ccccn1	99	25	/	0.7	1.8	26
CC1=NN(c2ccccc2)C(=O)/C1=C/c1c(O)n(-c2ccc(F)c(Cl)c2)[nH]c1=O	142*	15	1.4	0.7	1.8	31
OCc1ccccc1OCCOc1ccc(Cl)c2cccnc12	109	25	-1.7	0.9	1.4	11
Nc1c(C(=O)c2ccc(Br)cc2)oc2ccccc12	100	14	0.84	1	1.2	-1
